Source: PubChem BioAssay
In the library only some 1.6% were active in any assay of this set; here they are far more common.
NOD2 RIPK2 PPI = blocks binding of human NOD2 to RIPK2 | CHO BLA complementation NOD2-RIPK2, CCF4 ratio | inhibition, % at 4.98 µM | 0.38% of 360,000 active; in the data active means inhibition above about 21%;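 further: 0% = vehicle only and 100% = reference blocker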
SR-BI DiI-HDL act = activators of SR-BI mediated HDL lipid uptake | activation, % at 12.5 µM | CHO ldlA[mSR-BI] cells, DiI-HDL uptake fluorescence, 3 h; 100 = double the neutral-control signal | 0.096% of 320,000 active;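 active means mean replicate activation of at least 60% and every replicate at or above 60%; inconclusive means mean or all-replicate condition met, but not both; inactive means mean below 60% and not all replicates reaching 60%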;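 further: 0% = median plate neutral-control signal and 100% = twice that signal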
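material = CHO ldlA[mSR-BI] cells | medium = Ham's F12 with 0.5% BSA, HEPES 25 mM, pH 7.4 | reagent = fluorescent DiI-HDL, 10 µg/mL final | compound dosing = single-point compound dose | incubation = 3 h, 37 °C | measured by = bottom-read fluorescence, 550/595 nm | measure = HDL uptake via cellular fluorescence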
SR-BI DiI inh = blocks mouse SR-BI lipid uptake from DiI-HDL; ldlA[mSR-BI] CHO cells, DiI-HDL uptake fluorescence, 3 h; inhibition, % at 12.5 µM; 0.96% of 320,000 active;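 active means mean replicate inhibition of at least 70% and a set share of replicates each scoring 70 or more; inconclusive means meets just one of the two criteria; inactive means fails both criteria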;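 further: 0% = median of neutral control wells and 100% = median of positive control wells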
TLR9-MyD88 inh = TLR9-MyD88 interaction inhibition; Q9NR96+Q99836; CHO BLA complementation TLR9-MyD88, CCF4 FRET ratio; inhibition, % at 4.98 µM; 0.21% of 340,000 active;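 active means inhibition above the mean over all tested compounds plus 3 SD, cut at about 21% in these data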;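 further: 0% = DMSO only wells and 100% = clavulanate BLA inhibitor control wells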
Lipid droplet = modulators of hepatic lipid droplet formation; AML12 mouse hepatocytes, oleate lipid droplets, BODIPY imaging; inhibition, % at 6.5 µM; 0.4% of 240,000 active;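 active means lipid droplet intensity inhibited by at least 50%, with more than 500 cells counted; inconclusive means wells with under 300 cells, treated as cytotoxic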
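Assay system: AML12 mouse liver cells | Compound: 6.5 µM single-point dosing | Schedule: Overnight exposure | Technique: Fluorescence imaging, 20x objective, two fields per well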
TLR4-MyD88 BLA = TLR4-MyD88 interaction inhibition in cells; inhibition, % at 8.4 µM; HeLa CL3-4 TLR4/MyD88 BLA complementation, FRET ratio; 0.18% of 200,000 active; AID 861; O00206+Q99836; in the data active means inhibition above about 25%;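 further: 0% = vehicle and 100% = reference inhibitor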
Hep lipid conf = confirmation of inhibitors of hepatic lipid droplet formation | shares compounds with Lipid droplet | AML12 mouse hepatocytes, BODIPY lipid droplet imaging; droplets induced with 100 µM oleic acid | 65% of 870 active | inhibition, % at 5.2 µM;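 active means inhibition of lipid droplet metric at least 50%, with more than 300 cells in each of four replicates; inconclusive means wells under 300 cells, flagged as toxic or low count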;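 further: plate controls were DMSO with oleic acid for no effect and 5 µM Triacsin-C for full effect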
AML12 tox img = counter-screen for cytotoxicity in AML12 mouse hepatocytes | shares compounds with Lipid droplet | DAPI nuclear morphology cytotoxicity imaging; active compounds read high; cells fed 100 µM oleate overnight | z-score at 5 µM | 3% of 870 active | AID 463200; in the data active means z-score above about 6.3;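 further: compound exposure lasted overnight at 37 °C before fixation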
AML12 tox ATP = confirmation of cytotoxicity in AML12 mouse hepatocytes. shares compounds with Lipid droplet. AML12 mouse hepatocyte viability, ATP luminescence; cells loaded with 100 µM oleic acid. 530 tested, under 10 active. cytotoxicity, % at 50 µM;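 active means cytotoxicity above 50% in each of four replicates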;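 further: compound exposure lasted overnight at 37 °C before the ATP read; 0% = DMSO-treated cells and 100% = wells with no cells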
* hit, by the source's call; ? = inconclusive; . = no result shown.

SMILES	NOD2 RIPK2 PPI	SR-BI DiI-HDL act	SR-BI DiI inh	TLR9-MyD88 inh	Lipid droplet	TLR4-MyD88 BLA	Hep lipid conf	AML12 tox img	others
CCOC(=O)c1sc2cc([N+](=O)[O-])cc(SCCO)c2c1N	-5	-41	41	-8	52*	-2	61*	-0.48
O=C1OCCN1C(=O)[C@H]1[C@H](c2ccc(Cl)cc2)C(c2ccccc2)=NN1c1ccccc1	2	-23	23	-3	.	.	.	.
CCOC(=O)/C(C(=O)Nc1ccccc1Cl)=C1/NC(C)(C)Cc2ccccc21	-16	-18	18	-6	53*	-8	32	0.35
O=C(C1=NNCC1c1ccccc1)C1CO1 (stereo unspecified)	-5	9	-9	-1	4	-26	.	.
O=C1c2cccc(O)c2C(=O)c2c(O)cccc21	.	.	.	.	-14	-1	.	.
Cc1nc(NC(=O)c2ccccc2)sc1-c1csc(Nc2ccc(Cl)cc2)n1	.	.	.	.	.	5	.	.
CCOc1cc([C@@H]2C[C@H]3CN(c4ccccc4)C(=O)[C@]34CCCN24)ccc1OC	4	-14	14	14	80*	0	97*	0.57	AML12 tox ATP=19
CCCc1nc2ccc(N)cc2c(=O)n1Cc1ccccc1Cl	-2	-15	15	-8	-1	.	.	.
CCOc1ccc(CCNC(=O)COC(=O)/C=C/c2ccc(OC)c(OC)c2)cc1OCC	5	-40	40	2	94*	.	109*	-0.73	AML12 tox ATP=7
CCOc1ccc(CCNC(=O)C2CCN(S(=O)(=O)N3CC(C)CC(C)C3)CC2)cc1OCC (stereo unspecified)	-3	13	-13	3	82*	.	5	-0.36
COc1ccc(CCNC(=O)CCC(=O)N2CCOc3ccc(C)cc32)cc1OC	-18	-11	11	4	-1	.	.	.
O=C(c1nn2c(C(F)(F)F)cc(-c3cccs3)nc2c1Br)N1CCCc2ccccc21	-3	-6	6	15	60*	10	101*	-1.2	AML12 tox ATP=27
CC(C)c1ccccc1-n1c(SCC(=O)c2ccc3c(c2)NC(=O)CO3)nc2ccccc2c1=O	0	-19	19	14	54*	-5	59	-1.3	AML12 tox ATP=3
O=C(CSc1nnnn1-c1ccccc1)Nc1ncc(Cc2cccc(Cl)c2Cl)s1	-11	-5	5	-3	-7	-7	.	.
Oc1[nH]c2ccccc2c1N=Nc1nc(Nc2ccccc2)nc(N2CCOCC2)n1	1	.	.	1	60*	.	84	20*
Cc1ccc(S(=O)(=O)N2CCCCC2)cc1C(=O)N(C)CCOc1ccccc1	7	8	-8	-12	62*	.	-9	1.8
COc1ccccc1CNS(=O)(=O)c1ccc2c(c1)CC(C)N2C(=O)C1CCC1 (stereo unspecified)	-11	-35	35	5	64*	.	99*	0.084	AML12 tox ATP=21
CCOC(=O)c1c(-c2ccc(C)cc2)csc1NC(=O)/C(C#N)=C/c1ccc(O)c(OC)c1	1	-34	34	6	33	6	.	.
CCCNC(=O)COC(=O)/C=C/c1ccc(C)o1	1	17	-17	10	21	4	.	.
Cc1ccc(C(=O)NCCc2nc3ccccc3[nH]2)cc1[N+](=O)[O-]	-8	6	-6	3	82*	-15	94*	-0.074	AML12 tox ATP=18
CCC(C)c1ccccc1NC(=O)c1cc2cccc([N+](=O)[O-])c2[nH]1 (stereo unspecified)	2	.	.	.	-12	.	.	.
CCOc1cccc(/C=N/Nc2ccc(S(=O)(=O)N(CC)CC)cn2)c1O	-6	3	-3	-7	30	3	.	.
COc1ccc(NC(=O)CN2C(=O)NC(c3ccccc3)(c3ccccc3)C2=O)cc1OC	10	2	-2	-1	105*	.	103*	-0.13	AML12 tox ATP=2
COc1ccc(OC)c(NC(=O)CCCNC(=O)c2ccc(Cl)cc2)c1	-3	-13	13	3	58*	.	73*	-0.56	AML12 tox ATP=15
CC(C)Cn1c(N)c(C(=O)COC(=O)c2cc(C3CC3)nc3ccccc23)c(=O)n(C)c1=O	.	.	.	.	74*	-14	85*	0.016
SMILES	NOD2 RIPK2 PPI	SR-BI DiI-HDL act	SR-BI DiI inh	TLR9-MyD88 inh	Lipid droplet	TLR4-MyD88 BLA	Hep lipid conf	AML12 tox img	others
COc1cc(NC(=O)c2cccs2)c(OC)cc1NC(=O)CCC(=O)Nc1ccc(C)cc1	0	-54	54	0	68*	.	108*	0.29	AML12 tox ATP=15
COc1ccc(C)cc1NC(=O)CCC(=O)Nc1ccc2nc(N3CCN(C)CC3)cc(C)c2c1	.	.	.	.	105*	4	104*	0.15	AML12 tox ATP=-5
Cc1ccc(S(=O)(=O)N2CCN(CC(=O)N/N=C\c3ccc(Cl)c([N+](=O)[O-])c3)CC2)cc1	12	28	-28	5	-1	-7	.	.
CCOc1ccc(C(C)NC(=O)Cc2ccccc2F)cc1OCC (stereo unspecified)	-16	9	-9	-3	50*	-11	93*	0.4	AML12 tox ATP=10
O=c1cc(CN2CCN(C/C=C/c3ccccc3)CC2)c2cc(O)c(-c3ccccc3)cc2o1	4	-26	26	-11	2	4	.	.
O=C(Nc1ccccc1Cc1ccccc1)c1oc2ccccc2c1COc1ccccc1	-7	-2	2	0	6	-8	.	.
Cc1[nH]n(-c2ccccc2)c(=O)c1C(=O)c1ccc([N+](=O)[O-])cc1	6	2	-2	-6	16	-14	.	.
CCCCNC(=O)C1(C)CCN1C(=O)c1cc(F)ccc1C (stereo unspecified)	7	.	.	.	.	.	.	.
CCOC(=O)CC1C(=O)NCCN1c1nc2ccc(C)cn2c(=O)c1/C=C1\SC(=S)N(CC(C)C)C1=O (stereo unspecified)	8	-16	16	2	41	.	.	.
CC(=O)c1cccc(NC(=O)CCn2c(=S)oc3ccccc32)c1	2	-3	3	4	4	.	.	.
CCN1C(=O)/C(=C/C=C2/Sc3ccc4ccccc4c3N2CCO)SC1=S	-3	23	-23	-11	77*	16	19	-0.31
COc1cc(-c2nc3ccccc3c(=O)n2N)cc(OC)c1OC	5	2	-2	-2	6	11	.	.
CCOc1ccc(CCNC(=O)CCOc2cc(C)ccc2C)cc1OCC	-15	-26	26	1	98*	.	111*	-0.47	AML12 tox ATP=15
Cc1cccc(NC(=O)c2ccc(N3CCOCC3)c([N+](=O)[O-])c2)n1	-10	-24	24	-13	13	-3	.	.
C=CCN1C=CC(=O)[C@@H](OC(=O)Nc2ccc(Br)cc2)[C@H]1c1ccccc1Br	0	-12	12	9	.	.	.	.
